Screening data deposited in PubChem BioAssay by Sanford-Burnham Center for Chemical Genomics.
Hits are enriched below; roughly 2.3% of the tested compounds scored in any of these assays.
DNMT1 inh: blocks human DNA methyltransferase DNMT1; P26358; DNMT1 molecular beacon, Hinp1I cleavage, fluorescence; inhibition (reported as % activation of signal), % at 10 µM; 360,000 compounds, 0.83% hits; AID 588458; in the data active = inhibition above about 50%
NadD inh: blocks S. aureus nicotinate mononucleotide adenylyltransferase. 360,000 compounds, 0.78% hits. inhibition, % at 20 µM. purified NadD enzyme, colorimetric absorbance read-out; in the data active = inhibition above about 26%
SUMO1-SIM PPI: SUMO1-SIM interaction modulation; P63165; SUMO1 binding to a labelled peptide, TR-FRET, 1 h; inhibition, % at 20 µM; 360,000 compounds, 0.33% hits; AID 602429; in the data active = inhibition above about 37%
Target sequence (P63165 whole entry, looked up): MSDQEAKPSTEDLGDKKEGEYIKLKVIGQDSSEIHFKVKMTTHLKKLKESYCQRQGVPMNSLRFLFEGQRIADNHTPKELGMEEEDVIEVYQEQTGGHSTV
STEP inh: STEP (human) phosphatase inhibition. P54829. recombinant STEP, OMFP fluorogenic substrate, fluorescence. inhibition, % at 20 µM. 360,000 compounds, 0.25% hits. AID 588621;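 active = inhibition at 20 µM, scaled per plate between control wells, above about 37%, limit read from the data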;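 note: 0% = DMSO with enzyme and substrate and 100% = substrate only without enzyme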
Target sequence (P54829 whole entry, looked up): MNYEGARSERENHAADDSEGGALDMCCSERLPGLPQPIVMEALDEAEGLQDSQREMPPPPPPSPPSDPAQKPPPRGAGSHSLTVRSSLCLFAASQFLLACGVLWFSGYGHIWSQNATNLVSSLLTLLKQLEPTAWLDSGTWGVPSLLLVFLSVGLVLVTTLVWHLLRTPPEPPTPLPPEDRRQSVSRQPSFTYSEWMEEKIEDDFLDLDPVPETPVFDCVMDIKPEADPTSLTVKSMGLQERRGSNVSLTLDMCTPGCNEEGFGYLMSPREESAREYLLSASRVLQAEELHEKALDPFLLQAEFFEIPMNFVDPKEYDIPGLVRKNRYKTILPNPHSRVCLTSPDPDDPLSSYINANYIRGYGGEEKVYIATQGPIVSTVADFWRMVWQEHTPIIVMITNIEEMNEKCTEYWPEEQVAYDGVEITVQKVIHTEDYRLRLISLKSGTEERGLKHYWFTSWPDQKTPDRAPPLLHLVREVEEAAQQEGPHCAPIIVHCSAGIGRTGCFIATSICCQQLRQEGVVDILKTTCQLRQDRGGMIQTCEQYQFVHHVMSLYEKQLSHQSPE
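Also added – OMFP at 25 µM · Test system – STEP tyrosine phosphatase · Technique – FITC-channel fluorescence of OMFP product · Schedule – 20 min at room temperature, dark · Evaluation – control-normalized % inhibition with plate pattern correction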
Scp-1 inhibitor: blocks human Scp-1 phosphatase activity; Recombinant Scp1, phosphopeptide, malachite green phosphate absorbance; 340,000 compounds, 0.88% hits; inhibition, % at 20 µM; Q9GZU7;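 active = inhibition above about 50% at 20 µM, limit read from the data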;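 note: plate controls were DMSO wells with enzyme for no effect and wells lacking enzyme for full effect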
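Times: enzyme reaction 45 min at room temperature, colour 5 min, stabilisation 30 min. Material: SCP-1 catalytic fragment, aa 76-261. Medium: Acidic Tris acetate buffer with magnesium and detergent. Signal: colorimetric free-phosphate detection, absorbance 630 nm. Read-out basis: % inhibition of SCP-1 phosphate liberation. Reagent: Phosphorylated 17-residue peptide substrate.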
LMPTP inh: blocks human LMPTP phosphatase | AID 651560 | inhibition, % at 20 µM | recombinant LMPTP-A, OMFP fluorogenic substrate, fluorescence intensity | P24666 | 360,000 compounds, 0.22% hits;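 active = compounds that cut the enzyme signal by at least half of the control window in the single-dose screen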;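 note: plate controls were DMSO wells with enzyme plus substrate for no effect and substrate without enzyme for full effect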
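Assay system: LMPTP-A enzyme. Input: 0.625 nM LMPTP-A final. Probe or stimulus: 400 µM OMFP. Compound dosing: single 20 µM dose. Schedule: 50 min dark incubation at room temperature. Detection: fluorescence intensity of OMFP turnover product. Read-out: percent inhibition versus substrate-only and uninhibited controls. Benchmarks: no-enzyme low control, uninhibited high control.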
DNMT1 interf DR: counter-screen for DNMT1 inhibitors: spectral interference, dose response. shares compounds with DNMT1 inh. molecular beacon fluorescence. IC50, µM. 200 tested, under 10 active. AID 602382
DNMT1 inh conf: confirmation of human DNMT1 inhibitors; shares compounds with DNMT1 inh; DNMT1 molecular beacon HinP1I cleavage, fluorescence; inhibition, % at 10 µM; 2,300 compounds, 8% hits; AID 602385;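 active = average inhibition of at least 30% in the single-concentration confirmation test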
Beacon interf: counter-screen for DNMT1 inhibitors: spectral interference; shares compounds with DNMT1 inh; DNMT1 molecular beacon spectral interference counterscreen, fluorescence 485/520; activation (fluorescence interference), % at 10 µM; 2,300 compounds, 1% hits;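 active = activation of at least 30% at 10 µM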;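 note: DNMT1 catalytic domain with a HinP1I cleavage step and a FAM/dabcyl DNA beacon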
STEP inh conf: STEP (human) phosphatase inhibition, single concentration confirmation. shares compounds with STEP inh. recombinant STEP, OMFP fluorogenic substrate, fluorescence. inhibition, % at 20 µM. 520 compounds, 32% hits. AID 623866;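 note: 0% = enzyme with substrate plus DMSO and 100% = substrate without enzyme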
NadD conf: NadD (S. aureus) inhibition, single concentration confirmation | shares compounds with NadD inh | purified S. aureus NadD, colorimetric enzyme assay | inhibition, % at 20 µM | 2,000 compounds, 13% hits | AID 624309; in the data active = inhibition mostly above about 42%, no sharp cut-off; inactive = mostly below about 42%
* hit, by the source's call; . = no result given. Unless noted, the rule behind the calls is not given here.

SMILES	DNMT1 inh	NadD inh	SUMO1-SIM PPI	STEP inh	Scp-1 inhibitor	LMPTP inh	DNMT1 inh conf	Beacon interf	NadD conf	others
CSc1ccc(C=NNc2ccc(S(=O)(=O)Nc3ccccc3C(=O)O)cc2[N+](=O)[O-])cc1	86*	41*	96*	44*	5	91*	55*	-8	21	DNMT1 interf DR=>99;STEP inh conf=59*
Clc1cccc(Cc2c(-c3ccco3)nc3ccc(Br)cn23)c1	68*	41*	5	0	.	13	19	2	13
Cc1cccc(C)c1NC(=O)C(c1ccnc2ccccc12)n1c(=O)c(-c2ccccc2)nc2ccccc21 (configuration not stated)	.	.	-18	.	.	3	.	.	.
CCN(c1ccc(F)cc1)S(=O)(=O)c1ccc2[nH]cc(C(=O)NCCCN3CCOCC3)c(=O)c2c1	1	-10	3	3	-6	-1	.	.	.
COc1ccc(-c2csc(NC(=O)c3ccco3)n2)cc1	-7	1	7	1	-10	-1	.	.	.
CCCSC1=N/C(=C\C=C\c2ccco2)C(=O)S1	106*	40*	32	17	69*	56*	9	3	24
CC(C)C[C@H]1CNC(=S)N1C[C@H]1CCCN1C[C@H](Cc1ccccc1)N1C[C@H](Cc2ccc(O)cc2)N(CCc2ccccc2)C1=S	-22	26	6	19	.	7	.	.	.
CSc1ccc(CN2CCC(C)(Oc3cccc(Cl)c3)C2)cc1 (configuration not stated)	11	-3	-1	-1	.	4	.	.	.
O=C(COC(=O)COc1ccc(Cl)cc1)NC1CCCCCC1	-2	-6	0	-1	0	0	.	.	.
CCNc1ccc(Br)cc(C(=O)/C=C/c2ccc(Cl)cc2)c1=O	66*	44*	20	2	-17	22	4	1	18
CCOc1ccc(S(=O)(=O)N(CC(=O)N/N=C/c2ccc(-c3ccc([N+](=O)[O-])cc3)o2)c2ccccc2)cc1	100*	41*	1	6	49	19	11	-5	13
Cc1nnc(-c2ccco2)c2cn(-c3cccc(Br)c3)nc12	91*	37*	6	-4	5	14	3	-3	6
COc1ccc(/C=C/C(=O)NC(=S)Nc2ccc(S(=O)(=O)N=C(N)N)cc2)cc1OC	61*	30*	1	1	4	5	1	-4	-3
COC(=O)c1sc(NC(=O)/C=C/c2ccccc2Cl)nc1C	62*	2	30	57*	46	36	3	0	.	STEP inh conf=1
C[C@H](NC(=O)c1ncn2c1c(=O)[nH]c1ccc(Br)cc12)c1ccccc1	90*	9	-26	54*	.	56*	2	-2	.	STEP inh conf=0
CC1NC(=O)c2cc3ccccc3cc2-n2c1nc1cc(Cl)ccc1c2=O (configuration not stated)	-10	12	-6	-1	.	-4	.	.	.
CC(C)CC1Nc2ccc(C(=O)NCCCN3CCOCC3)cc2NC1=O (configuration not stated)	-5	-1	-9	-1	1	-1	.	.	.
O=C(NCc1ccco1)c1ccc(Cn2cc([N+](=O)[O-])cn2)o1	4	-2	-11	-1	0	-1	.	.	.
Cc1ccc(C2CC(=O)Oc3cc(C)c(Br)c(C)c32)cc1 (configuration not stated)	1	-1	6	3	-12	3	.	.	.
O=C(Nc1ccc(N2CCCC2)cc1)c1cccc(-c2cc3ccccc3oc2=O)c1	76*	57*	-2	9	-3	23	-1	4	6
OCCC1CN(Cc2cccn2-c2ncccn2)CCN1CCc1ccccc1 (configuration not stated)	-2	-2	-1	-5	1	-1	.	.	.
CCOc1ccc(S(=O)(=O)Nc2cccc(-c3ccc(N4CCCCCC4)nn3)c2)cc1	-7	24	-1	4	6	5	.	.	.
COc1ccc(NS(=O)(=O)c2ccc(O)c(NC(=O)c3cc4c(C)nn(-c5ccc(F)cc5)c4s3)c2)cc1	97*	47*	12	-2	16	3	69*	-4	40	DNMT1 interf DR=>99
CCOC(=O)[C@]12CCCC=C1N(CCC1=CCCCC1)C(=O)[C@H](CC(=O)NCc1cccc3ccccc13)C2	.	.	0	.	.	8	.	.	.
O=C(Nc1ccc(N2CCCC2)cc1)c1ccc2ccccc2c1	61*	34*	1	7	-3	7	3	2	12
SMILES	DNMT1 inh	NadD inh	SUMO1-SIM PPI	STEP inh	Scp-1 inhibitor	LMPTP inh	DNMT1 inh conf	Beacon interf	NadD conf	others
COc1ccc(Nc2nc(=O)c3cc([N+](=O)[O-])ccc3s2)cc1	65*	11	-7	43*	1	80*	1	-6	.	STEP inh conf=-4
COc1ccc(NC(=O)c2cc(-c3ccco3)nc3ccccc23)cc1S(=O)(=O)N1CCOCC1	64*	30*	0	3	85*	21	21	0	67*
COc1ccc(S(=O)(=O)N2CC(C)OC(C)C2)cc1C(=O)N1CCCCC1 (configuration not stated)	3	3	0	-1	-7	0	.	.	.
Cc1cccc(C(=O)Nc2ccc(N3CCN(c4ccc(C(F)(F)F)cn4)CC3)nc2)c1	70*	9	1	77*	10	50	1	2	.	STEP inh conf=4
O=C(CSc1ccc(-c2nc3ccccc3[nH]2)cn1)Nc1ccc(S(=O)(=O)N2CCCC2)cc1	-16	29	-44	8	-4	1	.	.	.
C[C@]12c3[nH]c4ccccc4c3CCN1C(=O)C(CC(=O)NCCC1=CCCCC1)C[C@@H]2C(=O)N1CCCCC1 (some centres not stated)	-4	9	4	2	-8	0	.	.	.
COc1cccc(N(C(=O)Cn2nnc(-c3cccs3)n2)C(C(=O)NC2CCCCC2)c2ccncc2)c1 (configuration not stated)	68*	33*	2	-2	-11	2	0	-2	5
